{"source": "ChEMBL document CHEMBL3877293", "about": "“Synthesis and Antineoplastic Evaluation of Novel Unsymmetrical 1,3,4-Oxadiazoles” (J Med Chem, 2016)", "key": {"[1]": {"system": "HeLa", "assay": "Antiproliferative activity against human HeLa cells at 2 uM after 72 hrs by XTT assay", "format": "functional, cell-based"}, "[2]": {"assay": "Antiproliferative activity against human SK-N-AS cells after 72 hrs by XTT assay", "format": "functional, cell-based", "how_it_was_run": "(§1)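 Cells plated at 1500–2000 per well by doubling time, treated after 24 h with a concentration series in six triplicate wells, and incubated 72 h without a medium change. XTT reagent was then added for 4 h at 37 °C and absorbance read at 490 nm. IC50 is the concentration halving absorbance versus untreated cells. Experiments run in triplicate.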"}, "[3]": {"assay": "Antiproliferative activity against human LAN1 cells after 72 hrs by XTT assay", "format": "functional, cell-based", "conditions": "LAN1, 72 h", "how_it_was_run": "as §1"}, "[4]": {"system": "MCF7", "assay": "Selectivity ratio of IC50 for human MCF7 cells to IC50 for human RD cells", "format": "functional", "how_it_was_run": "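XTT viability: 1500–2000 cells/well plated by doubling time; compounds added after 24 h, then 72 h further culture without medium change. XTT reagent 4 h at 37 °C, absorbance read at 490 nm. IC50 is the concentration halving absorbance versus untreated cells; triplicate experiments. Ratio is MCF7 IC50 divided by IC50 in the named line.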"}, "[5]": {"assay": "Cell cycle arrest in human MCF7 cells assessed as S phase accumulation at 1 uM after 144 hrs by propidium iodide staining based flow cytometry (reference value: 17.8%)", "format": "functional"}, "[6]": {"assay": "Cell cycle arrest in human MCF7 cells assessed as G2/M phase accumulation at 1 uM after 144 hrs by propidium iodide staining based flow cytometry (reference value: 16.3%)", "format": "functional"}, "[7]": {"assay": "Cell cycle arrest in human NCI-H1299 cells assessed as S phase accumulation at 1 uM after 24 hrs by propidium iodide staining based flow cytometry (reference value: 16.4 +/- 1.76%)", "format": "functional"}, "[8]": {"assay": "Cell cycle arrest in human NCI-H1299 cells assessed as G2/M phase accumulation at 1 uM after 24 hrs by propidium iodide staining based flow cytometry (reference value: 22.2 +/- 1.74%)", "format": "functional"}, "[9]": {"assay": "Cell cycle arrest in human RD cells assessed as S phase accumulation at 1 uM after 24 hrs by propidium iodide staining based flow cytometry (reference value: 14.4 +/- 0.92%)", "format": "functional"}, "[10]": {"assay": "Cell cycle arrest in human SH-SY5Y cells assessed as G1 phase accumulation at 1 uM after 24 hrs by propidium iodide staining based flow cytometry (reference value: 59.6 +/- 1.94%)", "format": "functional"}, "[11]": {"assay": "Cell cycle arrest in human SK-N-AS cells assessed as subG1 phase accumulation at 1 uM after 24 hrs by propidium iodide staining based flow cytometry relative to DMSO control", "format": "functional"}, "[12]": {"assay": "Cell cycle arrest in human SK-N-AS cells assessed as G1 phase accumulation at 1 uM after 24 hrs by propidium iodide staining based flow cytometry (reference value: 51.5 +/- 1.39%)", "format": "functional"}, "[13]": {"assay": "Cell cycle arrest in human Kelly cells assessed as subG1 phase accumulation at 1 uM after 24 hrs by propidium iodide staining based flow cytometry relative to DMSO control", "format": "functional"}, "[14]": {"assay": "Cell cycle arrest in human Kelly cells assessed as G1 phase accumulation at 1 uM after 24 hrs by propidium iodide staining based flow cytometry (reference value: 65.9 +/- 1.87%)", "format": "functional"}, "[15]": {"assay": "Cell cycle arrest in human Kelly cells assessed as G2/M phase accumulation at 1 uM after 24 hrs by propidium iodide staining based flow cytometry (reference value: 18 +/- 1.28%)", "format": "functional"}, "[16]": {"assay": "Cell cycle arrest in human LAN1 cells assessed as G1 phase accumulation at 1 uM after 24 hrs by propidium iodide staining based flow cytometry (reference value: 60.3 +/- 1.82%)", "format": "functional"}, "[17]": {"assay": "Cell cycle arrest in human LAN1 cells assessed as G2/M phase accumulation at 1 uM after 24 hrs by propidium iodide staining based flow cytometry (reference value: 26.2 +/- 1.92%)", "format": "functional"}, "[18]": {"assay": "Cell cycle arrest in human PC3 cells assessed as S phase accumulation at 1 uM after 24 hrs by propidium iodide staining based flow cytometry (reference value: 6.2 +/- 0.94%)", "format": "functional", "conditions": "PC-3"}, "[19]": {"assay": "Cell cycle arrest in human NB-1 cells assessed as G1 phase accumulation at 1 uM after 24 hrs by propidium iodide staining based flow cytometry (reference value: 75%)", "conditions": "nb1, 24 h"}, "[20]": {"assay": "Cell cycle arrest in human NB-1 cells assessed as G1 phase accumulation at 1 uM after 72 hrs by propidium iodide staining based flow cytometry (reference value: 81.7%)", "conditions": "nb1, 72 h"}, "[21]": {"assay": "Cell cycle arrest in human NB1 hTERT cells assessed as G2/M phase accumulation at 1 uM after 24 hrs by propidium iodide staining based flow cytometry (reference value: 35.7%)", "format": "functional"}, "[22]": {"assay": "Cell cycle arrest in human NB1 hTERT cells assessed as G1 phase accumulation at 1 uM after 48 hrs by propidium iodide staining based flow cytometry (reference value: 62.5%)", "format": "functional"}, "[23]": {"system": "SH-SY5Y", "assay": "Disruption of beta-tubulin network in human SH-SY5Y cells assessed as shorter microtubule bundles around nuclei at 1 uM after 24 hrs by DAPI staining based immunofluorescence microscopic analysis", "format": "cell-based", "how_it_was_run": "(§2)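 Cells seeded on glass coverslips (1 x 10^5/well), treated 24 h, fixed in 4% paraformaldehyde 15 min, permeabilized with 0.5% Triton X-100, blocked in 5% BSA/PBS, stained overnight at 4 °C with anti-β-tubulin (1:200) then fluorescent secondary antibody; nuclei counterstained with DAPI; microtubule organization and nuclear morphology examined by fluorescence microscopy.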"}, "[24]": {"system": "SH-SY5Y", "assay": "Disruption of beta-tubulin network in human SH-SY5Y cells assessed as apoptotic nuclei at 1 uM after 24 hrs by DAPI staining based immunofluorescence microscopic analysis", "format": "cell-based", "how_it_was_run": "as §2"}, "[25]": {"system": "A549", "assay": "Increase in p53 expression in human A549 cells at 1 uM after 24 hrs by immunoblot method relative to control", "format": "functional", "how_it_was_run": "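After 24 h treatment at 1 μM, cells lysed in Tris pH 8/NaCl/glycerol/NP-40/EDTA buffer with protease inhibitors. Equal lysate amounts run on 10% SDS gels, blotted to nitrocellulose, probed for p53 with GAPDH as loading control, detected by enhanced chemiluminescence. Bands quantified by densitometry against GAPDH and compared with untreated cells; three independent experiments.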"}, "[26]": {"system": "HeLa", "assay": "Induction of apoptosis in human HeLa cells assessed as early apoptotic cells at 5 uM after 48 hrs by Annexin-V FITC/propidium iodide staining based flow cytometry (reference value: 1.6%)", "format": "functional"}, "[27]": {"system": "HeLa", "assay": "Induction of apoptosis in human HeLa cells assessed as necrotic cells at 5 uM after 48 hrs by Annexin-V FITC/propidium iodide staining based flow cytometry (reference value: 2.3%)", "format": "functional"}, "[28]": {"assay": "Induction of apoptosis in human NB-1 cells assessed as early apoptotic cells at 5 uM after 72 hrs by Annexin-V FITC/propidium iodide staining based flow cytometry (reference value: 3.2%)", "format": "cell-based", "conditions": "nb1, 72 h"}, "[29]": {"assay": "Induction of apoptosis in human NB-1 cells assessed as necrotic cells at 5 uM after 72 hrs by Annexin-V FITC/propidium iodide staining based flow cytometry (reference value: 0.2%)", "format": "cell-based", "conditions": "nb1, 72 h"}, "[30]": {"assay": "Antiproliferative activity against human NB-1 cells after 72 hrs by XTT assay", "format": "cell-based", "conditions": "NB1, 72 h", "how_it_was_run": "as §1"}, "[31]": {"assay": "Cell cycle arrest in human NCI-H1299 cells assessed as sub G1 phase accumulation at 1 uM after 48 hrs by propidium iodide staining based flow cytometry relative to control", "format": "functional"}}, "note": "Calls of active or inactive are those of the source. The rule behind the calls is not given here."}
{"smiles": "Cc1[nH]c2c(c1-c1nnc(-c3ccccc3)o1)Cc1ccccc1-2", "values": [{"measurement": "Activity", "setting": "[1]", "value": "Active"}, {"measurement": "IC50", "setting": "[2]", "value": 190, "unit": "nM"}, {"measurement": "IC50", "setting": "[3]", "value": 380, "unit": "nM"}, {"measurement": "Ratio IC50", "setting": "[4]", "value": "28 - 34"}, {"measurement": "Activity", "setting": "[5]", "value": 5.6, "unit": "%"}, {"measurement": "Activity", "setting": "[6]", "value": 79.9, "unit": "%"}, {"measurement": "Activity", "setting": "[7]", "value": 7.6, "unit": "%"}, {"measurement": "Activity", "setting": "[8]", "value": 74.6, "unit": "%"}, {"measurement": "Activity", "setting": "[9]", "value": 10.6, "unit": "%"}, {"measurement": "Activity", "setting": "[10]", "value": 24.8, "unit": "%"}, {"measurement": "Activity", "setting": "[11]", "value": 6.3, "unit": "%"}, {"measurement": "Activity", "setting": "[12]", "value": 10.8, "unit": "%"}, {"measurement": "Activity", "setting": "[13]", "value": 13.4, "unit": "%"}, {"measurement": "Activity", "setting": "[14]", "value": 34.3, "unit": "%"}, {"measurement": "Activity", "setting": "[15]", "value": 42.9, "unit": "%"}, {"measurement": "Activity", "setting": "[16]", "value": 11.8, "unit": "%"}, {"measurement": "Activity", "setting": "[17]", "value": 82.6, "unit": "%"}, {"measurement": "Activity", "setting": "[18]", "value": 4.7, "unit": "%"}, {"measurement": "Activity", "setting": "[19]", "value": 73, "unit": "%"}, {"measurement": "Activity", "setting": "[20]", "value": 77.6, "unit": "%"}, {"measurement": "Activity", "setting": "[21]", "value": 28.9, "unit": "%"}, {"measurement": "Activity", "setting": "[22]", "value": 41.1, "unit": "%"}, {"measurement": "Activity", "setting": "[23]", "value": "Active"}, {"measurement": "Activity", "setting": "[24]", "value": "Active"}, {"measurement": "fold change (FC)", "setting": "[25]", "value": "2 - 3"}, {"measurement": "Activity", "setting": "[26]", "value": 4.6, "unit": "%"}, {"measurement": "Activity", "setting": "[27]", "value": 4.3, "unit": "%"}, {"measurement": "Activity", "setting": "[28]", "value": 4.2, "unit": "%"}, {"measurement": "Activity", "setting": "[29]", "value": 0.8, "unit": "%"}, {"measurement": "IC50", "setting": "[30]", "value": 1300, "unit": "nM"}, {"measurement": "Activity", "setting": "[31]", "value": 13.4, "unit": "%"}]}
